# Source: ChEMBL document CHEMBL4765370, “Design, synthesis, and biological evaluation of aryl piperazines with potential as antidiabetic agents via the stimulation of glucose uptake and inhibition of NADH:ubiquinone oxidoreductase” (Eur J Med Chem, 2020)
# Legend:
# [1] = Protein binding human serum at 1 uM after 60 to 120 mins by HPLC-MS/MS analysis; format: ADME, cell-free; settings: time 60-120 min, read-out: PB (converted)
# [2] = AUClast in C57 Black mouse kidney at 10 mg/kg, po; format: ADME, organism-based; design: time 0 - last, route oral, dose 10 mg/kg
# How it was run: (§1)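 Male C57BL/6 mice were given a single 10 mg/kg dose either intravenously or orally. The oral and IV solutions were formulated in 10% DMSO, 10% cremaphor and 80% saline. Concentrations in plasma and in the tissues collected were determined after dosing, with n = 3 per route. Values are given as mean ± SEM.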
# [3] = Half life in human plasma at 1 uM after 60 to 120 mins by HPLC-MS/MS analysis; format: ADME, cell-free; settings: time 60-120 min
# How it was run: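 Buffer containing test compound at 1 µM was mixed with human or mouse blood plasma and incubated at 37 °C for 60–120 min. Parent compound remaining gave the plasma half-life and the percentage stable at 2 h.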
# [4] = AUCall in C57 Black mouse spleen at 10 mg/kg, po; format: ADME, organism-based; design: dose 10 mg/kg; how it was run: as §1
# [5] = Cmax in C57 Black mouse liver at 10 mg/kg, po; format: ADME, organism-based; design: route oral, dose 10 mg/kg; how it was run: as §1
# [6] = Cmax in C57 Black mouse brain at 10 mg/kg, iv; format: ADME, organism-based; design: route intravenous, dose 10 mg/kg; how it was run: as §1
# [7] = Tmax in C57 Black mouse kidney at 10 mg/kg, po; format: ADME, organism-based
# How it was run: (§2)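 Male C57BL/6 mice (n = 3) dosed at 10 mg/kg by IV or oral (PO) route. Dosing solutions were formulated in 10% DMSO, 10% cremaphor and 80% saline. Compound levels were measured in plasma and tissues over time, and values are given as mean ± SEM.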
# [8] = Bioavailability in C57 Black mouse at 10 mg/kg, iv or po; settings: in vivo
# [9] = Cmax in C57 Black mouse spleen at 10 mg/kg, po; format: ADME, organism-based; design: route oral, dose 10 mg/kg; how it was run: as §1
# [10] = AUCinfinity in C57 Black mouse kidney at 10 mg/kg, iv; format: ADME, organism-based; design: route intravenous, time infinity, dose 10 mg/kg; how it was run: as §1
# [11] = Tmax in C57 Black mouse kidney at 10 mg/kg, iv; format: ADME, organism-based; how it was run: as §2
# [12] = Volume of distribution in C57 Black mouse muscle at 10 mg/kg, iv; format: ADME, organism-based, Muscle tissue; how it was run: as §2
# [13] = Half life in C57 Black mouse brain at 10 mg/kg, iv; format: ADME, organism-based; how it was run: as §1
# [14] = Tmax in C57 Black mouse brain at 10 mg/kg, po; format: ADME, organism-based; how it was run: as §2
# [15] = Clearance in C57 Black mouse assessed as liver blood flow at 10 mg/kg, iv or po; format: ADME, organism-based; settings: in vivo
# [16] = AUCall in C57 Black mouse kidney at 10 mg/kg, iv; format: ADME, organism-based; design: dose 10 mg/kg; how it was run: as §1
# [17] = AUCinfinity in C57 Black mouse spleen at 10 mg/kg, po; format: ADME, organism-based; design: time infinity, route oral, dose 10 mg/kg; how it was run: as §1
# [18] = AUClast in C57 Black mouse spleen at 10 mg/kg, iv; format: ADME, organism-based; design: time 0 - last, route intravenous, dose 10 mg/kg; how it was run: as §1
# [19] = Intrinsic clearance in mouse microsomes at 1 uM up to 120 mins by HPLC/MS-MS analysis; format: ADME, Microsome
# [20] = Half life in C57 Black mouse plasma at 10 mg/kg, po; format: ADME, organism-based; how it was run: as §2
# [21] = AUClast in C57 Black mouse brain at 10 mg/kg, po; format: ADME, organism-based; design: route oral, time 0 - last, dose 10 mg/kg; how it was run: as §1
# [22] = Tmax in C57 Black mouse spleen at 10 mg/kg, po; format: ADME, organism-based; how it was run: as §2
# [23] = Cmax in C57 Black mouse spleen at 10 mg/kg, iv; format: ADME, organism-based; design: route intravenous, dose 10 mg/kg; how it was run: as §1
# [24] = Half life in C57 Black mouse kidney at 10 mg/kg, iv; format: ADME, organism-based; how it was run: as §2
# [25] = AUClast in C57 Black mouse brain at 10 mg/kg, iv; format: ADME, organism-based; design: time 0 - last, route intravenous, dose 10 mg/kg; how it was run: as §1
# [26] = AUClast in C57 Black mouse muscle at 10 mg/kg, iv; format: ADME, organism-based, Muscle tissue; design: time 0 - last, route intravenous, dose 10 mg/kg; how it was run: as §1
# [27] = Half life in mouse hepatocytes at 1 uM up to 120 mins by HPLC-MS/MS analysis; format: ADME, cell-based, Hepatocyte
# CYP2C9 = CYP2C9 (Homo sapiens, UniProt P11712); experiment: Inhibition of human CYP2C9 using fluorogenic substrate incubated for 60 mins in presence of NADPH by fluorescence assay relative to control; format: ADME; settings: probe fluorogenic substrate
# CYP2C9, sequence (P11712 whole entry): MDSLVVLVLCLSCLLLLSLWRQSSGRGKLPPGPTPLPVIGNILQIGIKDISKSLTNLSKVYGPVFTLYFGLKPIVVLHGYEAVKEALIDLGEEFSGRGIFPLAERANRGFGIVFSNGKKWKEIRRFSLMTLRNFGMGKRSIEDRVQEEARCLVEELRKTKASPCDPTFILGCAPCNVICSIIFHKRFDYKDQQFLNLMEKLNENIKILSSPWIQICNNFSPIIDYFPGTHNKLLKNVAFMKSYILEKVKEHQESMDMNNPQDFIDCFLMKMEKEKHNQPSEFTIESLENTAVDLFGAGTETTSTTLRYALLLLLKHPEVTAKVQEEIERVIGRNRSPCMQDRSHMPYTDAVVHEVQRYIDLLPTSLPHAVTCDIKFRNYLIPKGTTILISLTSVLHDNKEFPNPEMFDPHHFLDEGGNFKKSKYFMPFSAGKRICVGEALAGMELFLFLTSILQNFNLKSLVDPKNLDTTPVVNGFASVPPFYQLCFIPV
# How it was run: (§3)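 Baculosomes each expressing a single cDNA-derived human P450 isozyme were incubated with compound at 10 µM, a fluorogenic substrate and NADPH. Incubation was at 37 °C for at least 60 min before fluorescence was read, n = 3.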
# [28] = AUCall in C57 Black mouse plasma at 10 mg/kg, po; format: ADME, organism-based; design: dose 10 mg/kg; how it was run: as §1
# [29] = Intrinsic clearance in mouse hepatocytes at 1 uM up to 120 mins by HPLC-MS/MS analysis; format: ADME, cell-based, Hepatocyte; settings: 2 h
# [30] = Metabolic stability in human hepatocytes assessed as hepatic extraction ratio at 1 uM up to 120 mins by HPLC-MS/MS analysis; format: ADME, cell-based, Hepatocyte
# How it was run: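 Cryopreserved hepatocytes (human or mouse) added to buffer containing compound at 1 µM; incubated at 37 °C up to 120 min, stopped with acetonitrile containing internal standard. Centrifuged supernatant analysed for parent compound by HPLC-MS/MS; n = 2. Half-life and intrinsic clearance (µL/min/10^6 cells) derived; extraction ratio reported from these.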
# [31] = Half life in mouse microsomes at 1 uM up to 120 mins by HPLC/MS-MS analysis; format: ADME, Microsome
# [32] = Tmax in C57 Black mouse plasma at 10 mg/kg, iv; format: ADME, organism-based; how it was run: as §2
# CYP2D6 = CYP2D6 (Homo sapiens, UniProt P10635); experiment: Inhibition of human CYP2D6 using fluorogenic substrate incubated for 60 mins in presence of NADPH by fluorescence assay relative to control; format: ADME; settings: probe fluorogenic substrate; how it was run: as §3
# CYP2D6, sequence (P10635 whole entry): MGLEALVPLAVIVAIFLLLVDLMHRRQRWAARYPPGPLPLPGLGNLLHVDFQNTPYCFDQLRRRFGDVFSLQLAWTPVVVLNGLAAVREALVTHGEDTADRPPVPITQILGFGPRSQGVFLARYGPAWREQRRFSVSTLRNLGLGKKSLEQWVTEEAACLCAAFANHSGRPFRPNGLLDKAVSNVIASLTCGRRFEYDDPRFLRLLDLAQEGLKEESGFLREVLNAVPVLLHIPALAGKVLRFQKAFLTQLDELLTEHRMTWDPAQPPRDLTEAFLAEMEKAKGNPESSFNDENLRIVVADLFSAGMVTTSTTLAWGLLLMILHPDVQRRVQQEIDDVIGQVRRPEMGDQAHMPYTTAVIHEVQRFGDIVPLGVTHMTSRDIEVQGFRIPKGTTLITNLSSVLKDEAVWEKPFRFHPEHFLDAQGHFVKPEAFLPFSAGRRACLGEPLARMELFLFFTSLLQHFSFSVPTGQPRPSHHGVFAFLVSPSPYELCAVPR
# CYP1A2 = target: T1, CYP1A2 (Homo sapiens, UniProt P05177); experiment: Inhibition of human CYP1A2 using fluorogenic substrate incubated for 60 mins in presence of NADPH by fluorescence assay relative to control; format: ADME; settings: probe fluorogenic substrate; how it was run: as §3
# T1 sequence (P05177 whole entry): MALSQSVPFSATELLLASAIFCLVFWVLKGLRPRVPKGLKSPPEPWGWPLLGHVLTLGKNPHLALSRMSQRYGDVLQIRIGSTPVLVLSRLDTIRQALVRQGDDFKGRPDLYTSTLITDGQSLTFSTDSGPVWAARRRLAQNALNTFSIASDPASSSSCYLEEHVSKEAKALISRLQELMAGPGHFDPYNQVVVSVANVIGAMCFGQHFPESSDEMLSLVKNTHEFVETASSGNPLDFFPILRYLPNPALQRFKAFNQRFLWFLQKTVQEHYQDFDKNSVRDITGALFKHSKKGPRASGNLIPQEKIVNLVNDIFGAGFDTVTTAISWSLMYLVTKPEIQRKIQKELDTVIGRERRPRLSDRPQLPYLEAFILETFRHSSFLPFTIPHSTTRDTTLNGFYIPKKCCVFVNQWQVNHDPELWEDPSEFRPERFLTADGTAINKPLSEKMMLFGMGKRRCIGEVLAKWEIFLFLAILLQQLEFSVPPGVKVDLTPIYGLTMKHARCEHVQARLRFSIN
# [33] = Cmax in C57 Black mouse plasma at 10 mg/kg, iv; format: ADME, organism-based; design: route intravenous, dose 10 mg/kg; how it was run: as §1
structure (smiles),measurement,setting,value
O=C(CCCc1cccs1)N1CCN(c2ccc(C(F)(F)F)cc2)CC1,fraction unbound at 1 µM,[1],0.0052
same,AUC(0-t),[2],1.22 µg·h/mL
same,half-life at 1 µM,[3],808 min
same,AUC,[4],1.26 µg·h/mL
same,Cmax,[5],4.88 µg/mL
same,Cmax,[6],1.03 µg/mL
same,Tmax,[7],15 min
same,Bioavailability,[8],21.4%
same,Cmax,[9],1.1 µg/mL
same,AUC(0-inf),[10],0.348 µg·h/mL
same,Tmax,[11],1.8 min
same,Vd,[12],7.13 L/kg
same,half-life,[13],30 min
same,Tmax,[14],15 min
same,clearance,[15],5.4 L/h/kg
same,AUC,[16],0.32 µg·h/mL
same,AUC(0-inf),[17],1.27 µg·h/mL
same,AUC(0-t),[18],0.463 µg·h/mL
same,microsomal CLint at 1 µM,[19],226 µL/min/mg
same,half-life,[20],45.6 min
same,AUC(0-t),[21],0.763 µg·h/mL
same,Tmax,[22],15 min
same,Cmax,[23],0.587 µg/mL
same,half-life,[24],45.6 min
same,AUC(0-t),[25],0.246 µg·h/mL
same,AUC(0-t),[26],0.0773 µg·h/mL
same,half-life at 1 µM,[27],126 min
same,inhibition at 1 h,CYP2C9,74.2%
same,AUC,[28],0.52 µg·h/mL
same,CLH,[29],8 µL/min
same,"hepatic extraction ratio at 2 h, 1 µM",[30],0.98
same,half-life at 1 µM,[31],6 min
same,Tmax,[32],1.8 min
same,inhibition at 1 h,CYP2D6,-2.7%
same,inhibition at 1 h,CYP1A2,53.7%
same,Cmax,[33],0.996 µg/mL
